The list is a sample of the results.
HKDC1 act: HKDC1 hexokinase activators, primary screen, biochemical, fluorescence, uHTS. AID 493187, 2011. hit rate 0.056% among 340,000. recombinant HKDC1, G6PDH/diaphorase resazurin fluorescence; stronger effect = lower value. Q2TB90. activity change, negative = activation, % at 20 µM;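 active means activation of 40% or more at 20 µM, a change of -40% or lower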
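Material – in-house human HKDC1 enzyme, G6PDH and diaphorase coupling enzymes · Input – HKDC1 at 5 µg/mL final · Buffer or medium – pH 8.0 Tris with MgCl2 · Dosing – single compound dose of 20 µM, 1% DMSO final · Incubation – 90 min, room temperature · Technique – resorufin fluorescence from 100 µM resazurin, NADP 1 mM, Ex 525/Em 613 nm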
A number is an active result; - = inactive.

SMILES | HKDC1 act
Cc1cc(C)c(S(=O)(=O)/N=C2/C=C(Sc3ncn[nH]3)C(=O)c3ccccc32)cc1C | -
Cc1cc(C)n(-c2ccc(NC(=O)C3CCN(Cc4cc(C)c(C)o4)CC3)cc2)n1 | -
CCOc1ccccc1Nc1nnc(SCc2nnc(-c3cc(OC)c(OC)c(OC)c3)o2)s1 | -
CCN1C/C(=C\c2cccc([N+](=O)[O-])c2)C(=O)/C(=C/c2cccc([N+](=O)[O-])c2)C1 | -
O=C1C=CC(=O)C(CNc2ccc(C(=O)OCc3ccccc3)cc2)=C1 | -
CCOc1ccc(/C=C2/SC(=S)N(CCC(=O)Nc3ccc(C(=O)O)cc3)C2=O)cc1 | -
Cn1c2ccccc2c2ccc3c(c21)C(=O)C=CC3=O | -
O=C1C(Cl)=C(N2CCCCC2)C(=O)C(Cl)=C1c1cnc(N2CCCCC2)s1 | -
O=C(c1ccccc1)c1n[nH]c(-c2ccccc2)cc1=O | -42
Cc1cc(C)c(S(=O)(=O)/N=C2\C=C(Nc3ccc(C(=O)O)cc3)C(=O)c3ccccc32)c(C)c1 | -
FC(F)Sc1ccc(N=C2NN=C(c3ccc4c(c3)OCCO4)CS2)cc1 | -101
Cc1ccc(/C=C/C(=O)c2ccc([N+](=O)[O-])o2)cc1 | -
COC(=O)CCC(=O)Nc1sc(Cc2ccccc2)c(C)c1C(N)=O | -44
N#C/C(C(N)=O)=c1/ccc2c(c1)N1C3=C(CCCC3)CC3CCCCC31N=2 (stereo unspecified) | -
O=S(=O)(Nc1cc(Sc2ncn[nH]2)c(O)c2ccccc12)c1ccccc1 | -
N#C/C(=C(/O)CCl)c1nc2c(s1)CCc1ccccc1-2 | -
CC(OC(=O)c1cc(O)c2ccccc2c1O)C(=O)Nc1ccc(C(N)=O)cc1 (stereo unspecified) | -
O=[N+]([O-])c1ccc(NN=Cc2ccc(O)cc2O)nc1 | -
Cc1nc2c(O)c3c(c(O)c2nc1C)C1C=CC3CC1 | -
COc1ccc(C(=O)/C=C/Sc2nc3ccccc3o2)cc1 | -
O=C(N/N=C/c1ccc(O)cc1O)c1ccc(CN2C(=O)c3cccc4cccc2c34)cc1 | -41
O=C(CSc1nc(-c2ccc(F)cc2)nc2c1Cc1ccccc1O2)Nc1cccc(C(=O)O)c1 | -
Oc1ccc2ccccc2c1C=NC1CCCCC1 | -
O=C(OCC(=O)N1CCN(C(=O)c2ccco2)CC1)c1cc(-c2ccco2)nc2ccccc12 | -
O=S(=O)(/N=C/c1c(O)ccc2ccccc12)c1ccccc1 | -
SMILES | HKDC1 act
CC(=O)Nc1ccc(S(=O)(=O)NCCC(=O)OC(C)C(=O)c2ccc(C)cc2)cc1 (stereo unspecified) | -
O=C1/C(=C\c2ccc(Cl)c(Cl)c2)CN(C(=O)CCN2CCOCC2)C/C1=C/c1ccc(Cl)c(Cl)c1 | -
O=C(C1=C(O)C(=O)N(c2nc3ccc(Cl)cc3s2)C1c1ccco1)c1ccco1 (stereo unspecified) | -
COC(=O)CCC(=O)OC1(C)C(=O)C2=CN(c3ccccc3)C(c3ccc(OC)cc3)=CC2=C(Br)C1=O (stereo unspecified) | -
COC(=O)c1cc(C)nc2c1C(=O)C(=O)C=C2N1CCOCC1 | -
CC(=NNC(=O)c1ccncc1)c1ccc(O)cc1O | -40.2
CC(=O)N1CCN(C2c3cccc4cccc(c34)C2NS(=O)(=O)c2ccccc2)CC1 (stereo unspecified) | -49
CCOC(=O)c1ccc(N=C2C(=S)N(c3ccc(C(=O)OCC)cc3)C(=N)N2/N=C/c2ccccc2)cc1 | -136
CN(C)CC1CCC/C(=C\c2ccc(OC(=O)c3ccc(Cl)cc3)cc2)C1=O (stereo unspecified) | -
Cc1ccc(NC2c3ncccc3C(=O)N2c2ccccc2C)cc1C (stereo unspecified) | -
CCOc1ccc2nc3cc(N=Nc4ccc(N)nc4N)ccc3c(N)c2c1 | -
CCCCCCCCCC(=O)NNC(=O)c1c(O)c2ccccc2n(CC)c1=O | -40.8
Cc1ccc(SC2=C(Sc3ccc(C)cc3)C(=O)c3ccccc3C2=O)cc1 | -
Cc1cc(C)n(Cc2ccc(C(=O)N/N=C/c3ccc(-c4ccc([N+](=O)[O-])cc4)o3)o2)n1 | -
COc1ccc(OC)c(NC(=O)CSc2ccc(-c3ccco3)nn2)c1 | -
COc1ccc(-n2cccc2/C=C2\C(=N)N3N=C(c4ccco4)SC3=NC2=O)cc1 | -
Nn1cnnc1N/N=C/c1cc(Br)cc(Br)c1O | -52.2
COc1ccc(-c2cc(C(=O)NNC(=S)NC(=O)c3c(-c4ccccc4)noc3C)[nH]n2)cc1 | -46
O=S(=O)(Nc1ccc(O)c2ccccc12)c1cccs1 | -
Cc1ccc2oc(C(=O)N3CCC(N4CCSCC4)CC3)c(C)c2c1 | -
Cc1cc(C(=O)N=Nc2c(O)n(C(C)C)c3ccccc23)n[nH]1 | -
Cc1cc(C)c2c(=N)c3ccccc3n(CCCCCCCCn3c4ccccc4c(=N)c4c(C)cc(C)nc43)c2n1 | -
CC1(C)Cc2c(c(N3CCOCC3)nc3sc4c(NCC5CCCO5)nnnc4c23)CS1 (stereo unspecified) | -
O=C(NN1CCOCC1)c1ccc(Cl)c([N+](=O)[O-])c1 | -
COc1ccc(S(=O)(=O)/N=C2/C=CC(=O)C(C)=C2C)cc1 | -
SMILES | HKDC1 act
COc1ccc2c(c1)/C(=C\c1cccc(/C=C3/C(=O)Nc4ccc(OC)cc43)n1)C(=O)N2 | -
CC(=NNC(=S)N1CCN(C2CCCCCC2)CC1)c1ccccn1 | -42
O=C(NC(=S)NNC(=O)c1ccccc1O)c1ccco1 | -44
C=CCN1C=C2C(=O)C(C)(OC(=O)CCC(=O)OC)C(=O)C(Br)=C2C=C1c1ccc(OC)cc1 (stereo unspecified) | -
CCC[n+]1c2ccccc2cc2ccccc21 | -
COc1cccc(CC(Cc2nc3ccccc3[nH]2)c2nc3ccccc3[nH]2)c1 (stereo unspecified) | -
CCOc1ccc(CCNC(=O)c2ccc3c(=O)[nH]c4c(C(=O)NC(C)C)sc(=S)n4c3c2)cc1 | -
CCN(CC)c1ccc(C(=C2C=CC(=[N+](CC)CC)C=C2)c2ccc(N(CC)CC)cc2)cc1 | -
CCCOc1ccc(/C=N/NC(=S)Nc2ccccc2[N+](=O)[O-])c(O)c1 | -48
Cc1ccccc1/C=C/C(=O)c1ccc([N+](=O)[O-])o1 | -
c1coc(-c2nc(-c3ccco3)c(-c3ccco3)nc2-c2ccco2)c1 | -
O=C1C(Cl)=C(NC(=O)c2ccccc2)C(=O)C(Cl)=C1NC(=O)c1ccccc1 | -
Cc1ccc(S(=O)(=O)N(C(=O)c2ccncc2)c2ccc(OC(=O)c3ccncc3)c3ccccc23)c(C)c1 | -
Cc1nc2c3cc(F)ccc3n(Cc3ccccc3)c2s1 | -60.2
COc1ccc(-c2cc3ccccc3[nH]2)cc1 | -
CNc1sc(C(=O)c2ccc(F)cc2)c(N)c1-c1nc2ccccc2s1 | -45
O=[N+]([O-])c1ccc(N/N=C/c2ccc(O)c(O)c2O)c(S(=O)(=O)N2CCOCC2)c1 | -
COc1ccc2[nH]c(=O)c(CN(C3CCCCC3)C(c3nnnn3Cc3ccco3)C(C)C)cc2c1 (stereo unspecified) | -
Cc1n[nH]c(=O)c2c(NC(=O)CSc3nnc(C4CC4)n3C)oc(C)c12 | -
O=C1CSC(=S)N1Nc1ccccc1 | -44
O=C(NCc1ccncc1)C(=O)N/N=C/c1ccc(OCc2ccccc2)cc1 | -58.4
C/C(=N\NC(=O)c1cc(C2CC2)nc2ccccc12)c1ccc(O)cc1O | -44.0
CCc1c(C)c(C#N)c2nc3ccccc3n2c1NC | -66
O=c1oc2cc(Oc3c([N+](=O)[O-])cc(C(F)(F)F)cc3[N+](=O)[O-])ccc2c2c1CCCC2 | -
COc1cc(NS(=O)(=O)c2ccc(NC(=O)c3ccc(F)cc3)cc2)ncn1 | -59
